The list is not random: actives were taken first. Their share in the collection is about 5.1%.
STAT3 inh: IL-6 driven STAT3 reporter inhibitors, primary screen, U3A cells, luciferase, luminescence, MLSCN library; actives 0.89% (n = 190,000); IL-6 STAT3-luciferase reporter; host cell line lacks STAT1; inhibition, % at 5.5 µM; AID 862, 2007;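 active = inhibition above the mean inhibition across all screened compounds plus 3 SD, cut at about 44% in these data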
STAT3 act: IL-6 driven STAT3 reporter potentiators, primary screen, U3A cells, luciferase, luminescence, MLSCN library; IL-6 STAT3-luciferase reporter; 100% = signal with IL-6 EC80 alone; activation (% of control), % at 5.6 µM; actives 0.91% (n = 190,000); AID 871, 2007;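 active = activation above the screen-wide mean of compound activation plus 3 SD, cut at about 130% in these data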
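Test system: Human STAT1-deficient U3A cells with stable STAT3-luciferase reporter | Also added: Interleukin-6, 33 ng/mL | Timing: Compound pre-incubation 1 h before IL-6, then 6 h stimulation at 37 °C | Technique: Luciferase reporter luminescence | Read-out: Percent of IL-6-only median luminescence | Benchmarks: IL-6-only wells as 100% reference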
NF-kB neuron act: activators of NF-kB expression in neurons, primary screen, cell-based, HTS; human neuronal cells, NF-kB reporter expression; hits give high values; fold change at 12.5 µM; actives 1.6% (n = 190,000); AID 1239, 2008; in the data active = fold change above about 3.3
STAT1 inh: STAT1 signaling inhibitors, primary screen, cell-based, HTS, luciferase reporter; NIH 3T3 STAT1-luciferase reporter, IFN-gamma, luminescence; inhibition, % at 5.5 µM; actives 0.35% (n = 200,000); AID 920, 2007;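 active = inhibition above a set limit, the mean inhibition across all tested compounds plus 3 SD, cut at about 34% in these data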
STAT1 act: STAT1 signaling activators, primary screen, cell-based, HTS, luciferase reporter; NIH 3T3 STAT1-luciferase reporter, IFN-gamma, luminescence; 100% = IFN-gamma alone, no compound; activation (% of control), % at 5.5 µM; actives 2.6% (n = 200,000);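 active = activation above the screen-wide mean activation plus 3 SD, cut at about 130% in these data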
APP 5'UTR act: activators of APP 5'UTR luciferase reporter, primary screen, SH-SY5Y cells. activation, % at 2 µM. actives 1% (n = 190,000). SH-SY5Y APP 5'UTR luciferase reporter, luminescence; zero percent = DMSO vehicle wells;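 active = activation above a set limit, based on mean plus 3 SD of controls, cut at about 140% in these data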
Each line names hits and unclear results; the compound was inactive in the other large screens.

Nc1n[nH]c(N)c1N=Nc1ccc(F)cc1	none
CCCCN(NC(C)=O)c1nc(Cl)nc(NC(C)C)n1	none (no result: APP 5'UTR act)
O=C(Nc1ccc(C#Cc2ccccc2)cc1)C1CC1	STAT3 act 143, NF-kB neuron act 3.9, STAT1 act 196
Cc1ccc(C(=O)Nc2ncc(C)s2)o1	STAT1 act 135
O=C(NC(=O)c1ccc(Cl)cc1)OC1CCCCC1	none
COc1ccc(/C=C/C(O)=C(\C#N)c2nnc(N3CCOCC3)n2-c2ccccc2)cc1OC	none
O=C(Nc1ccc2c(c1)OCO2)c1c(Cl)nc2sccn12	STAT1 act 131
Cc1ccc2nc(-c3ccc(N4C(=O)CC(N5CCCC(C)C5)C4=O)cc3)sc2c1 (stereo not drawn)	none
Cc1cc(C)n(/N=C/c2ccc(C(C)C)cc2)c(=O)c1C#N	none
Cc1ccc(-n2nnc(-c3cc4ccccc4n3C)n2)cc1	none (no result: STAT3 inh, STAT3 act)
O=C(N/N=C/c1cccc(F)c1)c1csc2c1CCCC2	NF-kB neuron act 5.5, STAT1 act 142
COc1ccc2c(c1)CCc1c(C(=O)N(C)c3ccccc3)noc1-2	STAT1 act 129
O=C(N/N=C/c1ccccc1Cl)c1[nH]c2ccc(Br)cc2c1-c1ccccc1	STAT3 act 135, NF-kB neuron act 4.1
CCn1c(C)nc2cc(C(=O)OC)ccc21	none
Cn1nnnc1SCC(=O)Nc1ccc2c(c1)OCO2	STAT1 act 141.2
O=C(COC(=O)c1n[nH]c2ccccc12)Nc1ccccc1	STAT1 act 133
O=C(CSc1ccccn1)Nc1ccc2ccccc2c1	STAT1 act 132, APP 5'UTR act 137
Cc1cc(C)n(-c2ccc(C(=O)NC3=NCCS3)cc2)n1	none
CCc1c(C(=O)Nc2ccc(OC)cc2)[nH]c(C)c1C(C)=O	none
CCOc1cc(/C=N/O)ccc1OS(=O)(=O)c1ccc(C)cc1	none
CCOc1ccc(CCNC(=O)COC(=O)c2cc(OC)c(OC)c(OC)c2)cc1OCC	none
Cc1sc(NC(=O)c2ccccc2F)c(CN2CCCCC2C)c1C (stereo not drawn)	STAT1 act 136.8
O=C(NCCCO)C(=O)NCc1ccncc1	none
Cc1c(C(=O)OCC(=O)NCC2CCCO2)cccc1[N+](=O)[O-] (stereo not drawn)	none
CCn1cc(Cl)c(C(=O)Nc2ccc3c(c2)OCCO3)n1	NF-kB neuron act 4.1, APP 5'UTR act 137
CSc1ccc(C2c3[nH]c4ccccc4c3CCN2C(=O)c2ccnn2C)cc1 (stereo not drawn)	STAT3 act 150, STAT1 act 137
CCn1ccnc1CNC(=O)CC1C(=O)NCCN1CC(c1ccccc1)c1ccccc1 (stereo not drawn)	none
COC(=O)c1ccccc1NC(=O)N1c2ccccc2Sc2ccccc21	none
CC(C)(C)n1ncc2c(=O)n(CC(=O)Nc3ccc(Cl)cc3)cnc21	none
NC(=O)C(=O)N/N=C1\CCc2ccccc21	STAT1 act 131
COc1ccc(/C=C2\SC(=O)N(CCNC(=O)C3CCN(S(=O)(=O)c4cccs4)CC3)C2=O)cc1	STAT1 act 138.3
CCCCn1c(N)c(N(CCC(C)C)C(=O)COC(=O)c2ccco2)c(=O)[nH]c1=O	none
O=C(Nc1ccc(S(=O)(=O)Nc2ncccn2)cc1)c1ccc(S(=O)(=O)N2CCCC2)cc1	none
C/C(=N\NC(=O)c1nn(C)c(C)c1Br)c1cccc(NC(=O)c2ccc(F)cc2)c1	STAT1 act 139
COc1ccc(C2C(C(=O)Nc3ccc4c(c3)OCCO4)c3ccccc3C(=O)N2C)cc1 (stereo not drawn)	none
C[C@@H]1CN(Cc2nc(-c3cccs3)no2)C[C@H](C)O1	none
CC(=O)OC(COc1ccccc1)Cn1cnc2cc(C)c(C)cc21 (stereo not drawn)	none
COc1cc(NC(=O)C/C(C)=N/NC(=O)c2cccs2)c(OC)cc1Cl	STAT1 act 139, APP 5'UTR act 171
c1cnc2c(OCc3nc4ccccc4[nH]3)cccc2c1	STAT3 act 156, STAT1 act 144 (no result: APP 5'UTR act)
Cc1ccc(/C=N/NC(=O)Nc2ccccc2)o1	STAT1 act 148
COc1c(C)cccc1C(=O)Nc1ccc(CN2CCOCC2)cc1	STAT1 act 130
COc1cc(/C=C(/NC(=O)c2ccccc2)C(=O)Nc2ccc(O)cc2)c([N+](=O)[O-])cc1OC	none
COc1ccc(N(CC(=O)NCc2ccccc2C)S(=O)(=O)c2ccccc2[N+](=O)[O-])c(OC)c1	none
Cc1ccc(-c2ccccc2[C@@H]2C[C@H]3CN(C)C(=O)[C@]34CCCN24)o1	none
CCCc1ccc(-c2ccc(C(=O)O)cc2)nc1	STAT1 act 131
COc1ccc(-c2csc(-c3cccnc3)n2)cc1C	STAT1 act 149.5
COc1ccc(/C=C/C(=O)N2CCN(S(=O)(=O)c3ccccc3)CC2)cc1OC	STAT1 act 138
CC(C)(C)c1ccc(S(=O)(=O)N2CCCCC2)cc1	none
COC(=O)c1c(NC(=S)Nc2ccc(F)cc2[N+](=O)[O-])sc2c1CCCCC2	none
COc1ccccc1C1N(c2ccc(Cl)cc2)C(=O)C2CCCN21 (stereo not drawn)	STAT3 act 134.3
Cc1ccccc1-c1cc(C(=O)Nc2sc(C(=O)OC(C)C)c(C)c2C#N)c2ccccc2n1	none
CC(C)C[C@H](NC(=O)c1nc[nH]c1C(=O)N(C)Cc1ccccc1)C(=O)OCc1ccccc1	none (no result: STAT3 inh, STAT3 act)
CNc1nc(-c2ccc(Cl)cc2)cs1	STAT1 act 132
CCC(=O)Nc1ccc(C(=O)OCc2ccccc2)cc1	STAT1 act 132.5
Cc1ccc(NC(=O)NNC(=O)c2snnc2C)cc1	none
Cc1nn(C)c(C)c1CNC(=O)Nc1ccc(Cl)cc1	STAT1 act 129
COc1cc(OC)cc(C(=O)N=c2sc3ccccc3n2C)c1	STAT1 act 139, APP 5'UTR act 146
Cn1c(SCc2ccccc2F)nnc1-c1ccccn1	STAT1 act 142
CCOc1cc(C2NN=C(c3ccccc3)S2)ccc1OCc1ccc(F)cc1 (stereo not drawn)	NF-kB neuron act 4.5, STAT1 act 133
CCCc1ccc(-c2ccc(F)c(N)c2)nc1	STAT3 inh 96.6, NF-kB neuron act 4.19, STAT1 inh 36.6, APP 5'UTR act 139.7
CC(=O)c1cccc(NC(=O)c2cc3nc(C)cc(C)n3n2)c1	STAT1 act 144.6
CCCOc1ccc(C(=O)Nc2ccc(C)cc2[N+](=O)[O-])cc1	none
Cc1cccc2nc(COc3ccc(Cl)c4cccnc34)cn12	STAT1 act 129
COc1ccc(N=C2C(=Nc3ccc(OC)cc3)N(c3ccccc3)C(=S)N2C(=O)c2ccc(Cl)cc2)cc1	NF-kB neuron act 6.79
O=C(CCCN1C(=O)/C(=C/c2cccc(Br)c2)SC1=S)Nc1cccnc1	NF-kB neuron act 3.4
Cn1c(-c2nnn(-c3ccc(F)cc3)n2)cc2ccccc21	NF-kB neuron act 4.14, STAT1 act 149.4, APP 5'UTR act 159.4 (no result: STAT3 inh, STAT3 act)
COc1ccc(-c2noc(-c3ccc4c(c3)OCO4)n2)cc1	NF-kB neuron act 3.9
CCCOc1ccc(N2CC(C(=O)NCCc3ccc(OC)c(OC)c3)CC2=O)cc1 (stereo not drawn)	none
O=C(CCS(=O)(=O)Cc1ccccc1F)NCc1ccccc1Cl	none
Cc1ccsc1C(=O)OCC(=O)Nc1sccc1C(N)=O	STAT1 act 132.3

Compound activity as filed in PubChem.
